Compound activity (PubChem)
Sampled rows, rich in hits. Any-hit rate of the full collection: about 9.6%.
PMI activator: increases human mannose-6-phosphate isomerase activity. P34949. purified human PMI, coupled resazurin fluorescence, 20 min; hits give high values; 1 = vehicle control, 0 substrate-free wells. activation factor at 20 µM. 0.005% of 190,000 active. AID 1214;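 active means activation factor of 2 or more at 20 µM, relative to plate controls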
Target sequence (P34949 whole entry, looked up): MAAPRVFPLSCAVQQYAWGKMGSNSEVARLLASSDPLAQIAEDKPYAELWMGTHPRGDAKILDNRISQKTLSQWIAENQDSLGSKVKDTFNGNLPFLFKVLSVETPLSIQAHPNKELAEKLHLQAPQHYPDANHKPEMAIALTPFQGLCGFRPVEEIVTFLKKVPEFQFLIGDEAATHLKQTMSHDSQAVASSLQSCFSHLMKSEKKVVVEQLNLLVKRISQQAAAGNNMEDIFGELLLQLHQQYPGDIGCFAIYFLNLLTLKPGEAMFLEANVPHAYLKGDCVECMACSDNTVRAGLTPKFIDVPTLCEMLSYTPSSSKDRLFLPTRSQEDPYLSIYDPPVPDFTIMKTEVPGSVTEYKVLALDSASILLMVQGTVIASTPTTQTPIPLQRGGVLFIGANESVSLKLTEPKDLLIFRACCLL
bCat KO growth: beta-catenin-lacking colon tumor cell growth suppression. HCT116 beta-catenin knockout viability, CellTiter-Glo, 60 h; hits give low values. viability, % at 10 µM. 1.5% of 140,000 active;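 active means viability at or under a set limit, the compound median less 4 SD, cut at about 6% in these data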;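 further: 0% = Hyamine 1622 control at 20 µM and 100% = untreated cell control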
L major viab: inhibitors of Leishmania major promastigote growth; Leishmania major promastigotes, resazurin fluorescence viability; inhibition, % at 10 µM; AID 1063; 9% of 200,000 active; in the data active means inhibition above about 50%;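 further: promastigotes grown with compound for 44 hours at 28 °C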
PMI act hi M6P: activators of human phosphomannose isomerase at near-saturating mannose 6-phosphate; coupled PMI enzyme assay, resazurin fluorescence, 20 min; hits give high values; 1 = untreated enzyme, 0 = substrate-free blank; activation factor at 20 µM; 0.34% of 190,000 active; AID 1216;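 active means activation factor of 2 or more at 20 µM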
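assay system = human phosphomannose isomerase with PGI, G6PDH, diaphorase coupling enzymes | quantity = 15 ng/mL PMI | incubation = enzyme reaction with compound 20 min at room temperature | medium = HEPES pH 7.4 buffer with MgCl2 and Tween-20 | compound dosing = one concentration, 20 µM, in 1% DMSO | measured by = Diaphorase-driven resazurin-to-resorufin fluorescence, excitation 544, emission 590 nm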
HCT116 PTEN-null: PTEN-deleted cell growth suppression; AID 827; HCT116 PTEN-null viability, CellTiter-Glo, 60 h; hits give low values; 1.2% of 140,000 active; viability, % at 10 µM;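 active means viability at or below a set limit, 4 SD under the median of all tested compounds, cut at about 3.7% in these data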;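 further: PTEN knockout HCT116 line with beta catenin targeted HCT116 as companion control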
* = called active by the depositor; / = not tested or not shown.

SMILES	PMI activator	bCat KO growth	L major viab	PMI act hi M6P	HCT116 PTEN-null
Cc1oc2cc3c(C(=O)N4CCN(c5ccccc5)CC4)c(C)oc3cc2c1C(=O)N1CCN(c2ccccc2)CC1	/	/	-3.7	/	/
COc1cccc(CC(NC(C)=O)C(=O)NC2CCN(S(=O)(=O)c3ccc4ccccc4c3)CC2)c1 (stereo not drawn)	1	88.0	4.3	1	87.4
Oc1cccc2c(NC(=S)Nc3ccc(SC(F)F)cc3)cccc12	0.9	67.4	-3.1	0.7	59.7
CC(C)N(C(=S)Nc1cc(S(=O)(=O)N2CCOCC2)ccc1Cl)c1ccccc1	0.8	93.8	27.8	0.9	99.8
CC1CN(C(=O)c2ccc(COc3ccccc3Br)o2)CC(C)O1 (stereo not drawn)	1.1	/	-0.9	1	/
COc1cc(OC)cc(C(=O)N[C@@H](CCSC)c2nc3ccccc3[nH]2)c1	1	/	17.4	1	/
COc1cccc(OCCNC(=O)c2cc([N+](=O)[O-])cc([N+](=O)[O-])c2)c1	1	/	83.4*	1	/
CCOC(=O)C1(Cc2cccc(Cl)c2)CCCN(C(=O)CCOC)C1 (stereo not drawn)	0.8	/	-6.1	0.9	/
Cc1cccc(NC(=O)Cn2c(O)c(N=NC(=O)c3ccccc3O)c3ccccc32)c1	0.9	86.9	-10.8	1.1	102.2
CN(c1ccccc1)S(=O)(=O)c1ccc(Cl)c(C(=O)Nc2nc3ccccc3[nH]2)c1	0.8	43.6	99.2*	1	41.6
CCOC(=O)c1c(C2CC2)csc1NC(=O)COC(=O)c1cc(OC)c(OC)cc1[N+](=O)[O-]	0.7	81.9	90.8*	0.8	90.3
O=C1CC(C(=O)NC2CCCCC2)C2(CCCCC2)O1 (stereo not drawn)	0.9	/	1.5	1	/
COc1ccc(Nc2ccccc2N)cc1	1.1	/	92.1*	1	/
CC(C)N=C1NN=C(c2ccc(F)cc2)CS1	1	/	0.1	1	/
O=C(Nc1nnc(-c2ccc3c(c2)CCCC3)o1)c1ccccc1	0.9	12.6	96.3*	0.9	11.2
CCN(CC(=O)Nc1cc(C)nn1-c1nc(C)cc(C)n1)Cc1ccccc1	1.1	56.4	52.6*	1.1	52.5
CN1CCN/C1=C(/C(Cl)=C(Cl)Cl)[N+](=O)[O-]	1.2	/	1.6	1.2	/
COc1cccc(-n2c(SCC(=O)N3c4ccccc4CC3C)nnc2-c2ccco2)c1 (stereo not drawn)	0.8	95.2	53.4*	0.9	83.2
CCOc1ccc(C(=O)N/N=C(\c2ccccc2)c2ccccn2)cc1	1.1	3.7*	99.4*	1.2	2.6*
O=C(CCl)NN1C(=O)NC2(CCCCC2)C1=O	1.1	/	-2.1	1	/
COc1cc(NC(=O)COC(=O)/C=C/c2c(C)nn(-c3ccc(F)cc3)c2Cl)cc(OC)c1	0.7	60.2	64.3*	0.9	67.5
CN(C)CCCN(C(=O)c1ccc2c(c1)CCCC2)c1nc2c(F)cccc2s1	1.2	29.3	28.6	0.6	15.8
Cc1ccccc1NC(=S)N1CCCC(c2nc3ccccc3[nH]2)C1 (stereo not drawn)	1	/	4.0	1	/
O=C(CN1CCCCCCC1)N/N=C/c1ccc(F)cc1F	1.1	102.9	60.6*	1.2	93.0
CCN1C(=O)c2cccc3c(S(=O)(=O)NCCc4c[nH]c5ccccc45)ccc1c23	0.8	85.8	98.8*	0.8	95.6
SMILES	PMI activator	bCat KO growth	L major viab	PMI act hi M6P	HCT116 PTEN-null
O=C(c1ccc(Cl)cc1)N1CCN(c2ccc([N+](=O)[O-])c(NCc3cccnc3)c2)CC1	/	/	84.9*	/	/
CCN(CC)CCn1c(NCc2ccco2)nc2ccccc21	1	73.6	1.4	1.1	87.4
CC(=NCCc1c(C)[nH]c2ccc(OC(F)(F)F)cc12)C1=C(O)CC(c2ccccc2)CC1=O (stereo not drawn)	0.9	/	1.5	0.9	/
Cc1cccc(N2CCN(C(c3cccs3)c3nnnn3C(C)(C)C)CC2)c1C (stereo not drawn)	1	57.7	76.0*	1	48.5
CC1CC(=O)Nc2ccccc2N1C(=O)CN1CCN(c2ccccc2)CC1 (stereo not drawn)	1	/	-7.4	1	/
Cc1cc(C)c2c(CN3CCN(Cc4ccc5c(c4)OCO5)CC3)cc(=O)oc2c1C	1	78.6	16.0	1	75.9
COc1cc(OC)cc(C(=O)Nc2nnc(-c3cccnc3)o2)c1	1.1	/	36.3	1.1	/
Cc1cc(C)cc(Cn2ncc(Cl)c(Cl)c2=O)c1	1	1.9*	18.6	1	1.6*
CCC(=O)Nc1ccc(C(=O)OCc2ccc(Cl)c(Cl)c2)cc1	0.9	100.9	64.7*	1	98.2
O=C(CSc1cccc[n+]1[O-])Nc1cc(S(=O)(=O)N2CCOCC2)ccc1Cl	1	90.5	67.9*	1	97.3
COc1ccc(C2=C(CC(=O)O)C(=O)CC2)cc1	1.3	98.9	2.2	1.3	98.6
CCCOc1ccc(C(=O)Nc2nc(C)c(Cc3ccc4c(c3)OCO4)s2)cc1	1	57.3	63.7*	1	42.3
CC(Oc1ccc(Cl)cc1Cl)c1nc(-c2ccc(NC(=O)c3ccco3)cc2)no1 (stereo not drawn)	0.9	68.7	4.3	0.9	69.2
COCC(C)n1c(SCC(=O)c2cc(C)n(C)c2C)nc2ccccc2c1=O (stereo not drawn)	1	/	83.8*	1	/
C=CCN(C(=O)CNC(=O)c1cccs1)C(C(=O)NC1CCCCC1)c1cccnc1 (stereo not drawn)	1	/	-6.0	1	/
COc1cccc(CN2CCC(N(CCc3ccccc3)Cc3ccccc3)CC2)c1OC	1	11.5	99.2*	1	8.9
COc1cc(/C=C2/C(=O)NN(c3ccc(Cl)cc3)C2=O)ccc1OC(=O)c1ccco1	1.1	102.8	51.8*	1.2	101.0
COc1cc(/C=N\NC(=O)c2c(C)nc3cc(C)ccn23)ccc1O	1	/	1.7	1	/
O=C(Nc1nc2ccccc2[nH]1)c1cc2ccccc2o1	1	/	15.8	0.7	/
COc1ccc(NC(=O)c2cccs2)cc1NC(=O)c1ccco1	1.1	93.0	52.2*	1	88.3
NS(=O)(=O)c1cccnc1Nc1c(Cl)cccc1Cl	0.9	93.1	1.9	1	107.9
N#CC(c1ccc(O)cc1)c1ncc(C(F)(F)F)cc1Cl (stereo not drawn)	1	/	-13.4	1.1	/
COc1cc(CNCc2cccnc2)ccc1OCC(=O)NC(C)(C)C	1	/	92.4*	1	/
Nc1nnc(CSCc2ccc(Cl)cc2)s1	0.9	91.5	-3.9	0.9	88.1
COc1cc(C)c(C)cc1S(=O)(=O)N1CCCCC1c1cccnc1 (stereo not drawn)	1	66.2	92.2*	1	74.0
O=C(c1ccccn1)c1cc2ccccc2n1S(=O)(=O)c1ccccc1	1.4	92.7	33.6	1.4	86.9
COc1cc2c(cc1NC(=O)CSc1nnc(Cc3cccs3)n1Cc1ccco1)oc1ccccc12	0.8	40.4	90.7*	0.8	45.6
O=C(CCNc1ccc(Cc2ccncc2)cc1)c1ccc([N+](=O)[O-])cc1	0.4	/	100.7*	0.3	/
CN1CCN(C2=C(Cl)C(=O)C(c3cnc(N4CCCCC4)s3)=C(Cl)C2=O)CC1	0.9	1.7*	7.3	1	1.6*
CC1(C)C(c2ccco2)=[N+]([O-])C2(CCCCC2=O)N1O (stereo not drawn)	1.2	98.2	-7.9	1.2	90.9
